# System: not listed separately
# Assay: Anti-prion activity against Scrapie prion protein in mouse N2a-FK cells after 48 hrs by immunoblotting analysis
# Assay type: cell-based
# How it was run: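 N2a cells persistently infected with FK-1 prion strain, seeded overnight at 37 °C, then exposed to compound at 1, 5 and 10 µM for 48 h. Lysates digested with 20 μg/mL proteinase K at 37 °C for 30 min, run on 15% SDS-PAGE, and western blotted. PrP^Sc band intensity was plotted against concentration and fitted to a Boltzmann sigmoid for IC50. Mean ± SD from at least three experiments.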
row,SMILES,IC50 [µM]
1,O[C@@]1(C#Cc2ccc(F)cc2)CCCC[C@@H]1NCC1CCCCC1 (racemic),5.6
2,O[C@@]1(C#Cc2ccccc2)CCCC[C@@H]1NCC1CCCCC1 (racemic),4.7

# System: not listed separately
# Assay: Anti-prion activity against 22L prion protein in mouse N2a cells by Western blotting analysis
# Assay type: cell-based
row,SMILES,IC50 [µM]
1,OC1(C#Cc2ccccc2)CCCCC1NCc1ccccc1 (racemic),8.25

# System: N2a
# Assay: Anti-prion activity against Scrapie prion protein in mouse N2a-FK cells assessed as residual activity at 10 uM after 48 hrs by immunoblotting analysis relative to control
# Assay type: cell-based
# How it was run: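 FK-1-infected N2a cells were seeded overnight at 37 °C, then exposed to 10 µM compound for 48 h. Lysates were treated with 20 μg/mL proteinase K at 37 °C for 30 min, then 15% SDS-PAGE and western blot for PrP^Sc. PrP^Sc ratio is % of solvent-treated control (100%), Tukey-Kramer comparison, mean ± SD.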
row,SMILES,Activity [%]
1,Cc1cccc(C#C[C@]2(O)CCCC[C@@H]2NCc2ccccc2)c1,93.7
2,Cc1cccc(CN[C@H]2CCCC[C@@]2(O)C#Cc2ccccc2)c1,84.8
3,O=C1O[C@@]2(C#Cc3ccccc3)CCCC[C@@H]2N1Cc1ccccc1,68.4
4,OC(C#Cc1ccccc1)CNCc1ccccc1 (centres undefined),120
5,O[C@@]1(/C=C/c2ccccc2)CCCC[C@@H]1NCc1ccccc1,81.6
6,O[C@@]1(C#Cc2ccccc2)CCCC[C@@H]1NCc1ccccc1,100
7,C(#C[C@@]12CCCC[C@@H]1N2Cc1ccccc1)c1ccccc1 (mixture of isomers),96.7
8,O[C@@]1(C#Cc2ccccc2)CCCC[C@@H]1NCc1ccccc1F (mixture of isomers),68.6
9,O[C@@]1(C#Cc2ccc(F)cc2)CCCC[C@@H]1NCC1CCCCC1 (racemic),35.5
10,OC1(C#Cc2ccccc2)CCCCC1NCc1ccccc1 (racemic),85.8
11,O[C@@]1(C#Cc2ccccc2)CCCC[C@@H]1NCC1CCCCC1 (racemic),32.7
12,CC(C)(C)OC(=O)N1CC[C@@](O)(C#Cc2ccccc2)[C@@H](NCc2ccccc2)C1 (racemic),108
13,CCOC(=O)CN(Cc1ccccc1)[C@H]1CCCC[C@@]1(O)C#Cc1ccccc1 (racemic),76.1
14,COC(=O)c1ccc(C#C[C@]2(O)CCCC[C@@H]2NCc2ccccc2)cc1 (racemic),84.8
15,COC(=O)c1cccc(C#C[C@]2(O)CCCC[C@@H]2NCc2ccccc2)c1 (racemic),83.7
16,COC(=O)c1ccccc1C#C[C@]1(O)CCCC[C@@H]1NCc1ccccc1 (racemic),103
17,COc1ccc(C#C[C@]2(O)CCCC[C@@H]2NCc2ccccc2)cc1 (racemic),75.7
18,COc1ccc(CN[C@H]2CCCC[C@@]2(O)C#Cc2ccccc2)cc1 (racemic),83.3
19,Cc1ccc(C#C[C@]2(O)CCCC[C@@H]2NCC2CCCCC2)cc1 (racemic),75.2
20,Cc1ccc(CN[C@H]2CCCC[C@@]2(O)C#Cc2ccccc2)cc1 (racemic),75.5

row,SMILES,Activity [%]
1,N[C@H]1CCCC[C@@]1(O)CCc1ccccc1 (racemic),88
2,O=C(N[C@H]1CCCC[C@@]1(O)CCc1ccccc1)c1ccccc1 (racemic),126
3,O=S(=O)(N[C@H]1CCCC[C@@]1(O)CCc1ccccc1)c1ccccc1 (racemic),112
4,OC1(CN[C@H]2CCCC[C@@]2(O)C#Cc2ccccc2)CCCCC1 (racemic),77.5
5,O[C@@]1(C#Cc2ccc(Cl)cc2)CCCC[C@@H]1NCc1ccccc1 (racemic),77.5
6,O[C@@]1(C#Cc2ccc(F)cc2)CCCC[C@@H]1NCc1ccccc1 (racemic),95.1
7,O[C@@]1(C#Cc2cccc(F)c2)CCCC[C@@H]1NCc1ccccc1 (racemic),74.5
8,O[C@@]1(C#Cc2ccccc2)CCCCC[C@@H]1NCc1ccccc1 (racemic),75.7
9,O[C@@]1(C#Cc2ccccc2)CCCC[C@@H]1N1CC[C@@H]2CCCC[C@H]2C1 (racemic),66.7
10,O[C@@]1(C#Cc2ccccc2)CCCC[C@@H]1N1CCc2ccccc2C1 (racemic),86
11,O[C@@]1(C#Cc2ccccc2)CCCC[C@@H]1NCC1CCCC1 (racemic),54.8
12,O[C@@]1(C#Cc2ccccc2)CCCC[C@@H]1NCc1ccc(F)cc1 (racemic),58.8
13,O[C@@]1(C#Cc2ccccc2)CCCC[C@@H]1NCc1cccc(F)c1 (racemic),61.2
14,O[C@@]1(C#Cc2ccccc2)CCCC[C@@H]1NCc1ccccc1Cl (racemic),96.1
15,O[C@@]1(C#Cc2ccccc2)CCCC[C@@H]1NCc1ccccn1 (racemic),116
16,O[C@@]1(C#Cc2ccccc2)CCCC[C@@H]1NCc1cccnc1 (racemic),63.4
17,O[C@@]1(C#Cc2ccccc2)CCCC[C@@H]1NCc1ccco1 (racemic),103
18,O[C@@]1(C#Cc2ccccc2)CCCC[C@@H]1NCc1ccncc1 (racemic),102
19,O[C@@]1(C#Cc2ccccc2)CCOC[C@@H]1NCc1ccccc1 (racemic),85.2
20,O[C@@]1(C#Cc2ccccc2F)CCCC[C@@H]1NCc1ccccc1 (racemic),80.7

# System: not listed separately
# Assay: Anti-prion activity against RML prion protein in mouse N2a cells by Western blotting analysis
# Assay type: cell-based
row,SMILES,IC50 [µM]
1,OC1(C#Cc2ccccc2)CCCCC1NCc1ccccc1 (racemic),3.21
